Test results reported in ChEMBL document CHEMBL4017489, “Design, Synthesis, and Evaluation of New Selective NM23-H2 Binders as c-MYC Transcription Inhibitors via Disruption of the NM23-H2/G-Quadruplex Interaction” (J Med Chem, 2017).
The source made the active and inactive calls. The rule behind the calls is not given here.

How the values were obtained:
[1] = target: T1, Nucleoside diphosphate kinase B (Homo sapiens, UniProt P22392); test: Binding affinity to N-terminal NT-647-NHS labeled NM23-H2 (unknown origin) after 30 mins by MST analysis
Method in brief: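 NM23-H2 N-terminally labeled with RED-NHS dye (20 μM protein, 30 min dark, RT), free dye removed; 200 nM labeled protein with compound from 500 μM, 16 twofold steps, 30 min RT in 50 mM Tris-HCl pH 7.4, 150 mM NaCl, 10 mM MgCl2, 0.05% Tween-20; KD at half-plateau.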

[2] = Binding affinity to Htg21 telomeric G-quadruplex DNA (unknown origin) at 40 uM after 30 mins by SPR analysis
[3] = Binding affinity to biotin-labeled 18-mer duplex DNA hairpin (unknown origin) at 40 uM after 30 mins by SPR analysis
[4] = target: T1, Nucleoside diphosphate kinase B; test: Binding affinity to NM23-H2 (unknown origin) up to 40 uM by SPR analysis
[5] = target: T1, Nucleoside diphosphate kinase B; test: Binding affinity to NM23-H2 (unknown origin) by SPR analysis
[6] = target: T1, Nucleoside diphosphate kinase B; test: Binding affinity to NM23-H2 (unknown origin) assessed as ratio of Kd for protein interaction with biotin-labeled Pu22 c-myc G-quadruplex DNA in presence and absence of compound after 1 hr by ELISA
[7] = Binding affinity to biotin-labeled Pu22 c-myc G-quadruplex DNA (unknown origin) by SPR analysis

T1 sequence (P22392 whole entry): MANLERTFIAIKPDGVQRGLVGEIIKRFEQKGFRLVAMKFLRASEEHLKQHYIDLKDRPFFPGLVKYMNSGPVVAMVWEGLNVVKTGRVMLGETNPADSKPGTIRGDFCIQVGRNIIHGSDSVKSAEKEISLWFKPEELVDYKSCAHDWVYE

| Compound | Kd [1] | Activity [2] | Activity [3] | Activity [4] | Kd [5] | Ratio [6] | Kd [7] |
| --- | --- | --- | --- | --- | --- | --- | --- |
| CCN(CC)CCCNc1cc2nc3n(c(=O)c2cc1F)CC/C3=C\c1ccccc1OC | 72.8 µM | inactive | inactive | inactive | – | – | – |
| CCN(CC)CCCNc1cc2nc3n(c(=O)c2cc1F)CC/C3=C\c1cc(OC)c(OC)c(OC)c1 | 28.2 µM | inactive | inactive | – | 16.3 µM | – | – |
| CC(C)Oc1ccc(/C=C2\CCn3c2nc2cc(NCCCN(C)C)c(F)cc2c3=O)cc1 | 15.4 µM | inactive | inactive | – | 9.6 µM | > 3 | – |
| CCN(CC)CCCNc1cc2nc3n(c(=O)c2cc1F)CC/C3=C\c1ccc(N2CCCCC2)cc1 | – | inactive | inactive | inactive | – | – | – |
| COc1cc(/C=C2\CCn3c2nc2cc(NCCCN(C)C)c(F)cc2c3=O)cc(OC)c1O | 16.5 µM | inactive | inactive | – | 13.3 µM | – | – |
| CCN(CC)CCCNc1cc2nc3n(c(=O)c2cc1F)CC/C3=C\c1ccc(OC)cc1 | 23.5 µM | inactive | inactive | – | 15.4 µM | – | – |
| CCN(CC)CCCNC(=O)c1ccc(/C=C2\CCn3c2nc2cc(NCCN4CCCC4)c(F)cc2c3=O)cc1 | – | – | – | – | 7.6 µM | – | 3.8 µM |
| CCN(CC)CCCNc1cc2nc3n(c(=O)c2cc1F)CC/C3=C\c1ccc(N(CC)CC)cc1 | 48.5 µM | inactive | inactive | inactive | – | 2.1 to 2.6 | – |
| CCN(CC)CCCNc1cc2nc3n(c(=O)c2cc1F)CC/C3=C\c1ccc(C(F)(F)F)cc1 | 59.4 µM | inactive | inactive | inactive | – | – | – |
| COc1cc(/C=C2\CCn3c2nc2cc(NCCCN(C)C)c(F)cc2c3=O)cc(OC)c1OC | 18.4 µM | inactive | inactive | – | 16.8 µM | 2.1 to 2.6 | – |
| CCN(CC)CCCNc1cc2nc3n(c(=O)c2cc1F)CC/C3=C\c1ccc(F)cc1 | 61.6 µM | inactive | inactive | inactive | – | – | – |
| O=c1c2cc(F)c(NCCCN3CCOCC3)cc2nc2n1CC/C2=C\c1ccc(N2CCOCC2)cc1 | – | inactive | inactive | inactive | – | – | – |
| C#CCOc1ccc(/C=C2\CCn3c2nc2cc(NCCN(C)C)c(F)cc2c3=O)cc1 | 27.5 µM | inactive | inactive | inactive | – | – | – |
| CCN(CC)c1ccc(/C=C2\CCn3c2nc2cc(NCCN(C)C)c(F)cc2c3=O)cc1 | 45.7 µM | inactive | inactive | inactive | – | – | – |
| CCN(CC)CCCNc1cc2nc3n(c(=O)c2cc1F)CC/C3=C\c1ccc(OCc2ccccc2)cc1 | 20.6 µM | inactive | inactive | – | 14.6 µM | > 3 | – |
| COc1cc(/C=C2\CCn3c2nc2cc(NCCCN4CCOCC4)c(F)cc2c3=O)cc(OC)c1OC | 23.6 µM | inactive | inactive | – | 18.5 µM | – | – |

| Compound | Kd [1] | Activity [2] | Activity [3] | Activity [4] | Kd [5] | Ratio [6] | Kd [7] |
| --- | --- | --- | --- | --- | --- | --- | --- |
| CN(C)CCCNc1cc2nc3n(c(=O)c2cc1F)CC/C3=C\c1ccc(O)c(O)c1 | 10.7 µM | inactive | inactive | – | 9.2 µM | – | – |
| CCN(CC)CCCNc1cc2nc3n(c(=O)c2cc1F)CC/C3=C\c1ccc(OC)c(OC)c1 | 25.1 µM | inactive | inactive | – | 17.1 µM | – | – |
| CCN(CC)CCCNc1cc2nc3n(c(=O)c2cc1F)CC/C3=C\c1ccc(C(C)C)cc1 | – | inactive | inactive | inactive | – | – | – |
| O=c1c2cc(F)c(NCCCN3CCOCC3)cc2nc2n1CC/C2=C\c1ccc(N2CCCCC2)cc1 | – | inactive | inactive | inactive | – | – | – |
| CCN(CC)CCCNc1cc2nc3n(c(=O)c2cc1F)CC/C3=C\c1ccc(N2CCOCC2)cc1 | 55.3 µM | inactive | inactive | inactive | – | – | – |
| CN(C)CCCNc1cc2nc3n(c(=O)c2cc1F)CC/C3=C\c1ccc(/C=C/c2ccccn2)cc1 | 10.8 µM | inactive | inactive | – | 8.5 µM | > 3 | – |
| CCCOc1ccc(/C=C2\CCn3c2nc2cc(NCCCN(C)C)c(F)cc2c3=O)cc1 | 21 µM | inactive | inactive | – | 20.6 µM | – | – |
| COc1ccc(/C=C2\CCn3c2nc2cc(NCCCN(C)C)c(F)cc2c3=O)cc1OC | 19.2 µM | inactive | inactive | – | 15.8 µM | – | – |
| C#CCOc1ccc(/C=C2\CCn3c2nc2cc(NCCCN(C)C)c(F)cc2c3=O)cc1 | 8.9 µM | inactive | inactive | – | 25.6 µM | – | – |
| CCN(CC)CCCNc1cc2nc3n(c(=O)c2cc1F)CC/C3=C\c1ccc(OCc2ccccc2)c(O)c1 | 25.8 µM | inactive | inactive | – | 16.7 µM | > 3 | – |
| CN(C)CCNc1cc2nc3n(c(=O)c2cc1F)CC/C3=C\c1ccc(C=O)cc1 | 68 µM | inactive | inactive | inactive | – | – | – |
| CCN(CC)CCCNc1cc2nc3n(c(=O)c2cc1F)CC/C3=C\c1ccc(N(CC)CC)cc1O | 11.7 µM | inactive | inactive | – | 13.9 µM | 2.1 to 2.6 | – |
| CC(=O)Oc1ccc(/C=C2\CCn3c2nc2cc(NCCCN(C)C)c(F)cc2c3=O)cc1 | 18.9 µM | inactive | inactive | – | 10.1 µM | – | 35.8 µM |
| CCN(CC)CCCNc1cc2nc3n(c(=O)c2cc1F)CC/C3=C\c1ccc(/C=C/c2ccccn2)cc1 | 20.8 µM | inactive | inactive | – | 13.8 µM | 2.1 to 2.6 | – |
| CN(C)CCCNc1cc2nc3n(c(=O)c2cc1F)CC/C3=C\c1ccc(Oc2ccccc2)cc1 | 16.3 µM | inactive | inactive | – | 12.4 µM | – | – |

More lines, now with the values ahead:

| Kd [1] | Activity [2] | Activity [3] | Activity [4] | Kd [5] | Ratio [6] | Kd [7] | Compound |
| --- | --- | --- | --- | --- | --- | --- | --- |
| – | inactive | inactive | – | 38 µM | – | – | O=Cc1ccc(/C=C2\CCn3c2nc2cc(NCCCN4CCOCC4)c(F)cc2c3=O)cc1 |
| – | inactive | inactive | inactive | – | – | – | CC(C)c1ccc(/C=C2\CCn3c2nc2cc(NCCCN4CCOCC4)c(F)cc2c3=O)cc1 |
| 3.4 µM | inactive | inactive | – | 4.6 µM | > 3 | – | CCN(CC)CCCNc1cc2nc3n(c(=O)c2cc1F)CC/C3=C\c1ccc(OCc2ccccc2)cc1O |
| – | inactive | inactive | inactive | – | – | – | O=c1c2cc(F)c(NCCCN3CCOCC3)cc2nc2n1CC/C2=C\c1ccc(C(F)(F)F)cc1 |
| – | inactive | inactive | inactive | – | – | – | CCN(CC)c1ccc(/C=C2\CCn3c2nc2cc(NCCCN4CCOCC4)c(F)cc2c3=O)cc1 |
| 44.2 µM | inactive | inactive | inactive | – | – | – | O=c1c2cc(F)c(NCCCN3CCOCC3)cc2nc2n1CC/C2=C\c1ccc(F)cc1 |
| 6.4 µM | inactive | inactive | – | 8.1 µM | > 3 | – | CN(C)CCNc1cc2nc3n(c(=O)c2cc1F)CC/C3=C\c1ccc(OCc2ccccc2)cc1O |
| 10.8 µM | inactive | inactive | – | 11.5 µM | > 3 | – | O=c1c2cc(F)c(NCCCN3CCCC3)cc2nc2n1CC/C2=C\c1ccc(OCc2ccccc2)cc1O |
| 16.9 µM | inactive | inactive | – | 14.3 µM | – | – | O=c1c2cc(F)c(NCCCN3CCOCC3)cc2nc2n1CC/C2=C\c1ccc(OCc2ccccc2)cc1O |
| 16.1 µM | inactive | inactive | – | 13.2 µM | > 3 | – | CN(C)CCCNc1cc2nc3n(c(=O)c2cc1F)CC/C3=C\c1ccc(OCc2ccccc2)c(O)c1 |
| 22.3 µM | inactive | inactive | – | 18.4 µM | 2.1 to 2.6 | – | O=c1c2cc(F)c(NCCCN3CCOCC3)cc2nc2n1CC/C2=C\c1ccc(OCc2ccccc2)cc1 |
| 56 µM | inactive | inactive | inactive | – | – | – | O=c1c2cc(F)c(N3CCOCC3)cc2nc2n1CC/C2=C\c1ccc(OCc2ccccc2)cc1O |
| 7.6 µM | inactive | inactive | – | 12.2 µM | > 3 | – | O=c1c2cc(F)c(NCCN3CCCCC3)cc2nc2n1CC/C2=C\c1ccc(OCc2ccccc2)cc1O |
| 25.6 µM | inactive | inactive | – | 28.4 µM | – | – | COc1ccc(/C=C2\CCn3c2nc2cc(NCCCN4CCOCC4)c(F)cc2c3=O)cc1 |
